Experimental data as given in article PMC8358665 (Chembiochem : a European journal of chemical biology, 2021).

Legend:
Format in all cases: cell-based
VCaP_NED = experiment: Western blotting of protein expression during NED; settings: 10 μM, 48 hours
Procedure, shortened: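 Neuroendocrine-differentiated cells were treated for 48 h with DMSO, 10 μM GSK343 (an EZH2 inhibitor) or 10 μM test compound. Parental cells treated with DMSO served as the reference. Whole-cell lysates were extracted and analysed by western blotting. Data are from n=3 biological replicates, shown with SEM, and compared by two-tailed Student's t-test.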

LNCaP_NED cells = experiment: Cell proliferation
Procedure, shortened: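 LNCaP cells were cultured in charcoal-stripped serum (androgen- and steroid-depleted) media to induce neuroendocrine differentiation (LNCaP_NED). NED cells were then exposed to the test compound and/or the AR antagonist enzalutamide for 4 days, and cell proliferation was measured. DMSO served as the negative control.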

LNCaP cells = experiment: Cell proliferation

Row | SMILES | CBX2 protein expression (VCaP_NED) | H3K27me3 levels (global) (VCaP_NED) | AR protein expression (VCaP_NED; compared to DMSO) | ENO2 and N-Myc protein expression (VCaP_NED; compared to DMSO) | cell proliferation with AR antagonist (LNCaP_NED cells) | cell proliferation with AR antagonist (LNCaP cells)
1 | CCCc1cc(C)[nH]c(=O)c1CNC(=O)c1cc(-c2ccnc(N3CCN(C)CC3)c2)cc2c1cnn2C(C)C [GSK343] | decrease in CBX2 expression | reduces H3K27me3 levels | increase AR | decrease ENO2 and N-Myc expression |  | 
2 | CNC(=O)c1ccc(N2C(=S)N(c3ccc(C#N)c(C(F)(F)F)c3)C(=O)C2(C)C)cc1F [enzalutamide] |  |  |  |  | no further decrease in proliferation | highly decreased proliferation
